Laboratory results as given in ChEMBL document CHEMBL1154463, “Synthesis and induction of G0-G1 phase arrest with apoptosis of 3,5-dimethyl-6-phenyl-8-(trifluoromethyl)-5,6-dihydropyrazolo[3,4-f][1,2,3,5]tetrazepin-4(3H)-one” (Eur J Med Chem, 2008).
Structures can show the parent of a compound that is named as a salt. Active and inactive are the calls of the source. The calls are words filed in the database; no cut-off is given here.

How the values were obtained:
[1] = system: K562; experiment: Induction of apoptosis in human K562 cells after 48 hrs; type: functional, cell-based; details: K562, 48 h
[2] = system: HL-60; experiment: Induction of apoptosis in human HL60 cells after 48 hrs; type: functional, cell-based; details: HL-60, 48 h
Method in brief: (§1)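 Cells exposed 48 h to a range of concentrations, then 2 × 10⁵ cells pelleted (300 × g) and stained with acridine orange and ethidium bromide ([…]). Read by fluorescence microscopy under oil immersion. Apoptosis scored by perinuclear chromatin condensation and apoptotic bodies, counting ≥300 cells. AC50 = concentration giving 50% apoptotic cells. Bars: SE.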

[3] = system: HL-60; experiment: Induction of apoptosis in multidrug resistant human HL60 cells after 48 hrs; type: functional, cell-based; details: HL-60, 48 h; method in brief: as §1
[4] = system: K562; experiment: Cytotoxicity against imatinib mesylate-resistant human K562 cells after 48 hrs by trypan blue exclusion method; type: functional, cell-based; details: K562, 48 h
Method in brief: (§2)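 2 × 10⁵ cells in 1 ml complete medium treated with a range of concentrations, added as freshly prepared DMSO solution (final DMSO ≤0.3% v/v), for 48 h. Viable cells counted and expressed as percent of untreated control proliferation; IC50 = concentration inhibiting 50% of growth, from 48 h exposure. Bars: SE.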

[5] = system: K562; experiment: Induction of apoptosis in imatinib mesylate-resistant human K562 cells after 48 hrs; type: functional, cell-based; method in brief: as §1
[6] = system: HL-60; experiment: Cytotoxicity against human HL60 cells after 48 hrs by trypan blue exclusion method; type: functional, cell-based; details: HL-60, 48 h; method in brief: as §2
[7] = system: K562; experiment: Cell cycle arrest in human K562 cells assessed as accumulation at GO-G1 phase at 50 uM after 48 hrs by flow cytometry; type: functional
Method in brief: (§3)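 K562 cells cultured 24 h and 48 h without compound or at 25, 50 or […] (unit as printed). Cells washed in ice-cold PBS, resuspended at 10⁶/ml in hypotonic propidium iodide ([…])/0.03% v/v NP-40 in 0.1% sodium citrate for 30 min. DNA content read by flow cytometry as single-parameter histograms; G0–G1 and sub-G0–G1 fractions taken as percent of cells.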

[8] = system: K562; experiment: Induction of apoptosis in human K562 cells assessed as accumulation at sub GO-G1 phase accumulation after 24 hrs by flow cytometry; type: functional, cell-based; method in brief: as §3
[9] = system: HL-60; experiment: Cytotoxicity against multidrug-resistant human HL60 cells after 48 hrs by trypan blue exclusion method; type: functional, cell-based; details: HL-60, 48 h; method in brief: as §2
[10] = system: K562; experiment: Induction of apoptosis in human K562 cells assessed as accumulation at sub GO-G1 phase accumulation at 50 uM after 48 hrs by flow cytometry; type: functional; method in brief: as §3
[11] = system: K562; experiment: Cytotoxicity against human K562 cells after 48 hrs by trypan blue exclusion method; type: functional, cell-based; details: K562, 48 h; method in brief: as §2
[12] = system: K562; experiment: Cell cycle arrest in human K562 cells assessed as accumulation at GO-G1 phase after 24 hrs by flow cytometry; type: functional, cell-based; method in brief: as §3
[13] = system: K562; experiment: Induction of apoptosis in human K562 cells assessed as accumulation at sub GO-G1 phase accumulation at 50 uM after 24 hrs by flow cytometry; type: functional; method in brief: as §3
[14] = system: K562; experiment: Cell cycle arrest in human K562 cells assessed as accumulation at GO-G1 phase at 50 uM after 24 hrs by flow cytometry; type: functional; method in brief: as §3
[15] = system: HL-60; experiment: human HL60 cells after 48 hrs; details: HL-60, 48 h

Question: How did the AC50 [1] turn out when `Cc1ccc(NC(=O)c2ccc(CN3CCN(C)CC3)cc2)cc1Nc1nccc(-c2cccnc2)n1` [IMATINIB MESYLATE] was run?
Answer: Its AC50 is 62 µM.

Question: How did the AC50 [2] turn out when `COc1cc([C@@H]2c3cc4c(cc3[C@@H](O[C@@H]3O[C@@H]5CO[C@@H](C)O[C@H]5[C@H](O)[C@H]3O)[C@H]3COC(=O)[C@H]23)OCO4)cc(OC)c1O` [ETOPOSIDE] was run?
Answer: The AC50 was 0.4 µM.

Question: And the AC50 [3]?
Answer: The AC50 was over 400 µM.

Question: How did the IC50 [4] turn out when `CN1N=Nc2c(C(F)(F)F)nn(-c3ccccc3)c2N(C)C1=O` was run?
Answer: The IC50 was 38 µM.

Question: And the AC50 ([5]; K562, 48 h)?
Answer: Its AC50 is 62 µM.

Question: And the IC50 [6]?
Answer: The IC50 was 21 µM.

Question: And the Activity [7]?
Answer: The Activity was 28.7%.

Question: And the Activity [8]?
Answer: The Activity was “inactive”.

Question: What about the IC50 [9] of the same molecule?
Answer: Its IC50 is 30 µM.

Question: What about the AC50 [2] of the same molecule?
Answer: The AC50 was 36 µM.

Question: What about the Activity [10] of the same molecule?
Answer: Its Activity is 52.2%.

Question: What about the AC50 [3] of the same molecule?
Answer: Its AC50 is 38 µM.

Question: What about the IC50 [11] of the same molecule?
Answer: Its IC50 is 40 µM.

Question: And the Activity [12]?
Answer: The Activity was “Dose-dependent effect”.

Question: What about the AC50 [1] of the same molecule?
Answer: The AC50 was 57 µM.

Question: What about the Activity [13] of the same molecule?
Answer: Its Activity is 5%.

Question: What about the Activity [14] of the same molecule?
Answer: Its Activity is 60.7%.

Question: What does the source list for `COc1cccc2c1C(=O)c1c(O)c3c(c(O)c1C2=O)C[C@@](O)(C(C)=O)C[C@@H]3O[C@H]1C[C@H](N)[C@H](O)[C@H](C)O1` [DAUNORUBICIN]?
Answer: AC50 [3]: 38 µM; AC50 [15]: 0.1 µM

Question: How did the Activity [5] turn out when `CS(=O)(=O)OCCCCOS(C)(=O)=O` was run?
Answer: The Activity was “Active”.
